test: Toxicity liver stage against HepG2, at 10uM; assay type: cell-based; parameters: test concentration 10 uM, cell line HepG2-A16-CD81EGFP; settings: human, HepG2-A16-CD81EGFP cells; read-out: INHIBITION
Method in brief: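 Uninfected HepG2-A16-CD81EGFP cells, 3 × 10^3 per well, 1536-well, plated on prespotted compound at 10 μM final, parasite-free screening media added to match infected plates; puromycin 10 μM positive, DMSO 0.5% negative; run in parallel with 48 h PbLuc assay at 37 °C, 5% CO2; viability by CellTiter-Glo luminescence, normalized to controls.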

In order of falling cytotoxicity at 10 µM:
1. OCc1cc2ccccc2nc1N1CCCCC1  14.1%
2. CN1CCc2c(C#N)c(NCc3cccnc3)n3cnnc3c2C1  11.2%
3. COCC1CN(c2ccc(Cl)cc2C#N)CCO1 (stereo not given)  11.1%
4. Cc1ccc(N2CC[C@H]3CO[C@H](CN(C)Cc4ccco4)[C@H]3C2)nn1  8.35%
5. c1cc(CNCc2cccc3c2OCCCO3)cc(Cn2cncn2)c1  8.1%
6. O=C(Nc1cccc2c1CCCC2)c1cccnc1N1CCCNCC1  6.84%
7. O=C(O)c1ccc(S(=O)(=O)Nc2ccccc2CC(F)(F)F)c(F)c1  6.02%
8. CC(C)NC(=O)C1CN(C(=O)Cc2ccccc2)CC12CCOCC2 (stereo not given)  5.31%
9. CCC1CC(=O)NCc2nc3sc(C)cn3c21 (stereo not given)  5.27%
10. O=C(Cn1c(=O)n(Cc2ccco2)c2ncccc21)NC1CCCCC1  4.73%
11. COc1cccc(C(CO)NC(=O)Cc2cccc(C)c2)c1 (stereo not given)  4.53%
12. CCNC(=O)C1CCN(c2cc(-c3ccccc3F)nc3ccnn23)C1 (stereo not given)  4.31%
13. CCN(CC)C(=O)COc1nc(C(C)C)no1  3.6%
14. CNc1nc(C(=O)NCC2CCOc3ccccc3C2)cs1 (stereo not given)  2.53%
15. Cc1ccc(N2CCC3(CCCN(C(=O)c4cccnc4)C3)C2)nn1 (stereo not given)  2.21%
16. CCN(CC1CCOCC1)C(=O)C1CC(=O)N(Cc2cccnc2)C1 (stereo not given)  0.719%
17. CSc1ncccc1C(=O)NCCC(O)c1ccco1 (stereo not given)  -2.93%
18. CCC(CCNCc1cnc(C2CCC2)s1)N1CCCC1=O (stereo not given)  -3.13%
19. CSc1[nH]c(=O)c(C(=O)N2CCCC2c2cccs2)cc1C#N (stereo not given)  -3.49%
20. COc1cc(CNc2cc(-c3nncn3C)ccn2)cc(OC)c1OC  -3.78%
21. Cc1nc(C2CCCN(C(=O)CCCn3cccn3)C2)no1 (stereo not given)  -3.84%
22. c1cncc(COCc2nnc3n2CCN(Cc2ccco2)C3)c1  -4.04%
23. CCn1cc(CN2CCCC(CO)(CCc3ccccc3)C2)c(C)n1 (stereo not given)  -4.63%
24. CC(=O)N1N=C(c2cccs2)OC1C(=O)NCc1ccc(C)o1 (stereo not given)  -4.67%
25. COc1ccc(C2=CCN(C(=O)CN(C)Cc3ccoc3)CC2)cc1  -4.87%
26. CCN(CC)C(=O)CN(C)C1CCc2ccccc21 (stereo not given)  -5.1%
27. COc1ccccc1N1CCC(CNCc2cccc(C#N)c2)C1 (stereo not given)  -5.21%
28. CCNc1nc(C(=O)N(C)Cc2nc(CC)no2)cs1  -6.56%
29. CC(=O)N1CCCN(C(=O)NCc2ccccn2)CC1  -7.37%
30. COc1ccc(OC)c(C2CCN(C(=O)C3CCN(C(C)C)CC3)C2)c1 (stereo not given)  -7.49%
31. CN1[C@H](CO)C[C@H](CNCc2ccc(Cl)c(F)c2)[C@@H]1c1ccccc1F  -8.39%
32. CCC(C)N1C(=O)c2ccc(C(=O)NCCc3c[nH]cn3)cc2C1=O (stereo not given)  -8.64%
33. CCCSc1ncc(-c2nccn2CCC(N)=O)cn1  -10.4%
34. c1cnn(CCNCc2nnc(C3CC3)o2)c1  -10.5%
35. CC(C)c1nnc(NC(=O)CCc2cc(F)ccc2F)[nH]1  -16.9%
36. CO[C@@H]1CCN(S(=O)(=O)c2cccnc2)[C@@H]2CN(CC3CC3)C[C@@H]21  -65.7%
37. Cc1noc(C)c1CN1CC[C@H](OCC2CC2)[C@@H](Cc2ccccc2)C1  -65.8%
38. Cc1cc(CN2CC[C@H]3C(=O)N(c4cccnc4)CCO[C@H]3C2)no1  -66.8%
39. O=C(c1ccoc1)N1CC[C@@H]2O[C@@H](COCc3ccccn3)CC[C@@H]21  -71.1%
40. CCO[C@@H]1CCN(C(=O)c2cnc(C)cn2)[C@@H]1Cc1cnn(C)c1  -72.7%
41. c1ccc(OC2COC3(CCN(CC4CC4)CC3)C2)nc1 (stereo not given)  -75.2%
42. c1cncc(N2CCOCC3(CN(Cc4cccs4)CCO3)C2)c1 (stereo not given)  -79.7%
43. CN(Cc1cn2c(n1)CN(CC1CCOC1)CC2)Cc1ccco1 (stereo not given)  -82.9%
44. c1cnc(N2CCCC3(CCN(Cc4ccsc4)C3)C2)nc1 (stereo not given)  -83.2%
45. O=C(C1CC=CC1)N1C[C@@H]2CN(Cc3ccsc3)CCO[C@@H]2C1  -87.4%
